TRPC6 activator – activators of mouse TRPC6 channel. HEK293-TRPC6 membrane potential dye fluorescence; stronger effect = higher value. B-score at 10 µM. 310,000 compounds, 0.13% hits. AID 2550;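 active = B-score of the integrated fluorescence ratio above library mean plus 3 SD, and starting fluorescence ratio within library mean plus 5 SD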;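 note: higher score means more depolarization so channel activation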
Target sequence (Q61143 whole entry, looked up): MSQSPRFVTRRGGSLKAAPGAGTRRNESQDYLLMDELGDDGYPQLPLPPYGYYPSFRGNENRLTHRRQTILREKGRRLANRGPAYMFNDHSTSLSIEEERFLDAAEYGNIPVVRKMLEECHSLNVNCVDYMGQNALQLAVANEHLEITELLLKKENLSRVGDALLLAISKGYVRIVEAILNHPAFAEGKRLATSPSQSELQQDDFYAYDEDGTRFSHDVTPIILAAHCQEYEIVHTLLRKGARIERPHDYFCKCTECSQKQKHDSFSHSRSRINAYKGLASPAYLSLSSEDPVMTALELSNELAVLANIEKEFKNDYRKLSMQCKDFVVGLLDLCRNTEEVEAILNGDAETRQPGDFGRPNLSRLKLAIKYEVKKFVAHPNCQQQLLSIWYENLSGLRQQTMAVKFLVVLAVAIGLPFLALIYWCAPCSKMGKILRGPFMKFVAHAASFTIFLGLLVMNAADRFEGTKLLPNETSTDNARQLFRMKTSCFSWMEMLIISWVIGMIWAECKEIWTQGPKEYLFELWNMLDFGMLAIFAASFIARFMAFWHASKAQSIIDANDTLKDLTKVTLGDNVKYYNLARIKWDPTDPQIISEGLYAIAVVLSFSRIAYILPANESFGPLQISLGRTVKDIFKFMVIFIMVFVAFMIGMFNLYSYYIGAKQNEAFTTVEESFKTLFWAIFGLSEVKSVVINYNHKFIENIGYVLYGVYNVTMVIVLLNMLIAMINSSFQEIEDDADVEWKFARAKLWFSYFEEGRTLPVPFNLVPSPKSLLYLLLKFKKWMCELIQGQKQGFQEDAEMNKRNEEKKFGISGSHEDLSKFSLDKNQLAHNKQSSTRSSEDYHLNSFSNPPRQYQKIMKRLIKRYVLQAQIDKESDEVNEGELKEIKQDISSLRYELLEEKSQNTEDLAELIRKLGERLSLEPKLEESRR
TRPC4 agonist – opens the mouse TRPC4 cation channel; HEK293 TRPC4beta/mu-opioid, Fluo4 calcium fluorescence; stronger effect = higher value; B-score at 10 µM; 310,000 compounds, 0.49% hits;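 active = B-score above 5 SD of library B-scores, and initial fluorescence ratio not above library mean plus 5 SD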;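 note: positive B-score marks a calcium rise read as TRPC4 activation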
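Material: TRPC4beta and mu-opioid receptor HEK293 stable cells | Incubation: 45 min room-temperature Fluo4 loading, 110 s read | Detection: Kinetic Fluo4 calcium fluorescence | Measure: Integrated baseline-normalised fluorescence ratio, converted to per-well B score | Benchmarks: Low control buffer alone, high control maximal DAMGO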
TRPC4 PAM – allosteric potentiators of mouse TRPC4 channel; AID 2227; B-score at 10 µM; 310,000 compounds, 0.42% hits; HEK293 TRPC4beta/mu-opioid, DAMGO EC20, Fluo-4 Ca2+ flux; stronger effect = higher value;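 active = B-score of calcium response area above 5 SD of library B-scores, with initial fluorescence ratio within 5 SD of library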;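 note: B-score of integrated fluorescence ratio over time as area under calcium response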
TRPC6 inhibitor – blocks the mouse TRPC6 cation channel; Q61143; HEK293-TRPC6, membrane potential dye, ACh-evoked depolarization; stronger effect = lower value; B-score at 10 µM; 310,000 compounds, 1.1% hits;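 active = B-score under library mean minus 3 SD, initial fluorescence not abnormally high, positive integrated signal ratio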;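 note: B-score derived from integrated fluorescence ratio over the kinetic read; more negative B-score means stronger inhibition of depolarization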
TRPC4 inh – inhibitors of mouse TRPC4 channel | Q9QUQ5 | HEK293 TRPC4beta/mu-opioid, DAMGO-evoked Fluo4 calcium flux; stronger effect = lower value | B-score at 10 µM | 300,000 compounds, 0.39% hits;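 active = B-score over 3 SD under the library average, no early fluorescence shift, positive overall ratio signal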
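Test system – stable TRPC4beta/mu-opioid receptor HEK293 cells · Probe or stimulus – DAMGO, a submaximal dose followed by a maximal one · Dosing – one concentration per compound · Signal – Fluo4 calcium fluorescence by kinetic imaging, 5 s 1 Hz baseline · Evaluation – per-well B score of integrated baseline-normalized Fluo4 ratio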
TRPC4 spec 2 – mouse TRPC4 off-target activity of TRPC6 inhibitors, second screen; inhibition, % at 10 µM; HEK293 TRPC4/MOR, membrane potential dye fluorescence; channel activated by saturating DAMGO dose; 920 compounds, 42% hits; shares compounds with TRPC6 inhibitor;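 active = compounds whose fluorescence signal differed from control wells by over 3 SD, either direction, in both duplicate plates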
TRPC4 spec – selectivity of TRPC6 inhibitors: effect on mouse TRPC4 | HEK293 TRPC4/mu-opioid, membrane potential fluorescence | activity change, negative = inhibition, % at 10 µM | 920 compounds, 61% hits | shares compounds with TRPC6 inhibitor | AID 2777;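 active = rise or fall in signal beyond 3 SD of buffer-only wells in both replicate plates, either sign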;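 note: integrated kinetic ratio of fluorescence range over baseline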
HEK293 MPD ctr 2-1 – parental HEK293 nonspecific activity of TRPC6 inhibitors, second screen; parental HEK293 membrane potential dye fluorescence; maximal acetylcholine challenge after compound addition; shares compounds with TRPC6 inhibitor; signal change vs control, % at 10 µM; AID 2779; 920 compounds, 31% hits;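 active = membrane potential signal moving either way by over 3 SD of the maximum-effect control, in both duplicate plates, meaning non-specific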
HEK293 MPD ctr-1 – parental HEK293 nonspecific activity of TRPC6 inhibitors; 920 compounds, 60% hits; parental HEK293 membrane potential dye fluorescence; membrane potential signal change, % at 10 µM; shares compounds with TRPC6 inhibitor; AID 2780;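 active = membrane potential signal shifting up or down by more than 3 SD of buffer-only wells, on both duplicate plates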
HEK293 MPD ctr-2 – checks TRPC6 modulator effects in parental HEK293 cells. membrane potential signal change, % at 10 µM. AID 488924. shares compounds with TRPC6 inhibitor. membrane potential dye fluorescence. 2,400 compounds, 51% hits;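 active = membrane potential signal moves up or down beyond 5 SD from buffer-only wells, on both duplicate plates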
HEK293 MPD ctr 2-2 – second check of TRPC6 modulator effects in parental HEK293 cells; shares compounds with TRPC6 inhibitor; membrane potential dye fluorescence; after compound, maximal acetylcholine stimulation; inhibition, % at 10 µM; 2,400 compounds, 14% hits; AID 488926;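 active = membrane potential signal drops by more than 5 SD from the mean control signal, in both duplicate plates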;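 note: plate controls were acetylcholine ECmax control wells for no effect and buffer only wells for full effect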
TRPC4 ctr mod – mouse TRPC4 off-target activity of TRPC6 modulators; shares compounds with TRPC6 inhibitor; AID 488927; 2,400 compounds, 69% hits; percent change from control (negative = decrease, positive = increase), % at 10 µM; HEK293 TRPC4/mu-opioid, membrane potential fluorescence;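 active = membrane potential signal moved up or down beyond 5 SD of buffer control wells, in both duplicate plates, actives on both sides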;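 note: plate controls were assay buffer wells for no effect and DAMGO maximal-effect wells for full effect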
TRPC4/MOR inh 2 – second selectivity test of TRPC6 modulators against mouse TRPC4; shares compounds with TRPC6 inhibitor; HEK293 TRPC4/mu-opioid, membrane potential dye fluorescence; stimulated with maximal-effect DAMGO; inhibition, % at 10 µM; 2,400 compounds, 55% hits; AID 488928;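 active = drop in membrane potential signal beyond 5 SD of the control wells in both duplicate plates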;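 note: TRPC4 counter screen for TRPC6 hits run under conditions tuned for TRPC6 not TRPC4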
TRPC6 inh conf – confirmation of mouse TRPC6 inhibitors. HEK293-TRPC6, membrane potential dye, ACh-evoked depolarization. inhibition, % at 10 µM. AID 488960. 3,300 compounds, 43% hits. shares compounds with TRPC6 inhibitor;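 active = fluorescence ratio falls more than 5 SD below the full-stimulation control mean, in both duplicate runs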;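 note: integrated fluorescence ratio of peak minus minimum over baseline after agonist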
TRPC6 act conf – confirmation of mouse TRPC6 activators; shares compounds with TRPC6 inhibitor; HEK293-TRPC6 membrane potential dye fluorescence, FDSS; activation, % at 10 µM; 2,800 compounds, 11% hits;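 active = ratio signal rise beyond 5 SD above unstimulated control wells' mean, seen in both duplicate runs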;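 note: plate controls were buffer EC0 wells for no effect and acetylcholine ECmax response for full effect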
Starred values were filed as active, the others as inactive. Shown are actives, neighbours in structure and some others; about 2.3% of the full set was active somewhere.

Screening O=C(COC(=O)c1cc(S(=O)(=O)N2CCOCC2)ccc1F)NCc1ccco1 returned TRPC6 activator inactive, TRPC4 agonist inactive, TRPC4 PAM inactive, TRPC6 inhibitor -6.2*, TRPC4 inh inactive, HEK293 MPD ctr-2 inactive, HEK293 MPD ctr 2-2 inactive, TRPC4 ctr mod inactive, TRPC4/MOR inh 2 inactive, TRPC6 inh conf inactive and TRPC6 act conf inactive.
For Cc1oc(-c2ccc(Cl)cc2)nc1CN1CCC(C(=O)NCc2ccco2)CC1 the results were TRPC6 activator 12*, TRPC4 agonist inactive, TRPC4 PAM inactive, TRPC6 inhibitor inactive, TRPC4 inh -6*, HEK293 MPD ctr-2 inactive, HEK293 MPD ctr 2-2 inactive, TRPC4 ctr mod 8.0%*, TRPC4/MOR inh 2 72%* and TRPC6 act conf 122%*.
`CN1CCN(c2ccc(NC(=O)COc3ccccc3Cl)cc2)CC1` gave TRPC6 activator inactive, TRPC4 agonist inactive, TRPC4 PAM inactive, TRPC6 inhibitor -9.2*, TRPC4 inh inactive, TRPC4 spec 2 58%*, TRPC4 spec -11%*, HEK293 MPD ctr 2-1 inactive, HEK293 MPD ctr-1 -186%*, TRPC6 inh conf inactive and TRPC6 act conf inactive.
`COc1ccc(CN(C)CCc2ccccn2)cc1OC` gave TRPC6 activator inactive, TRPC4 agonist inactive, TRPC4 PAM inactive, TRPC6 inhibitor inactive and TRPC4 inh inactive.
Screening COc1ccc(OC)c(C2=NS(=O)(=O)N(C)C(C(=O)NCc3ccco3)=C2)c1 returned TRPC6 activator inactive, TRPC4 agonist inactive, TRPC4 PAM inactive, TRPC6 inhibitor inactive and TRPC4 inh inactive.
`Cc1cc(=O)[nH]c(SC(C)C(=O)Nc2cccc3ccccc23)n1` (stereo unspecified) gave TRPC6 activator inactive, TRPC4 agonist inactive, TRPC4 PAM inactive, TRPC6 inhibitor inactive and TRPC4 inh inactive.
Screening CCOc1ccc2nc(SCC(=O)Nc3cc4c(cc3C(C)=O)OCO4)[nH]c2c1 returned TRPC6 activator inactive, TRPC4 agonist inactive, TRPC4 PAM inactive, TRPC6 inhibitor inactive and TRPC4 inh inactive.
Screening CC(=O)c1ccc(N2CCN(C(=O)CCCn3c(=O)[nH]c4ccccc4c3=O)CC2)cc1 returned TRPC6 activator inactive, TRPC4 agonist inactive, TRPC4 PAM inactive, TRPC6 inhibitor inactive and TRPC4 inh inactive.
Screening CN(C(=O)CSc1ncnc2scc(-c3ccccc3)c12)C1CCS(=O)(=O)C1 (stereo unspecified) returned TRPC6 activator inactive, TRPC4 agonist inactive, TRPC4 PAM inactive, TRPC6 inhibitor inactive and TRPC4 inh inactive.
Screening CCC(C)c1ccccc1OCCCNC1CCCC1 (stereo unspecified) returned TRPC6 activator inactive, TRPC4 agonist inactive, TRPC4 PAM inactive, TRPC6 inhibitor -5*, TRPC4 inh inactive, HEK293 MPD ctr-2 232%*, HEK293 MPD ctr 2-2 inactive, TRPC4 ctr mod 58%*, TRPC4/MOR inh 2 58%* and TRPC6 inh conf 44%*.
Cc1ccc(SCc2cc(=O)[nH]c(/N=C(\N)Nc3ccc(C)c(C)c3)n2)cc1 was read as TRPC6 activator inactive, TRPC4 agonist inactive, TRPC4 PAM inactive, TRPC6 inhibitor inactive and TRPC4 inh inactive.
Screening COc1cc2c(cc1O)CC[n+]1cc3c(OC)c(OC)ccc3cc1-2 returned TRPC6 activator inactive, TRPC4 agonist inactive, TRPC4 PAM inactive, TRPC6 inhibitor -7.4*, TRPC4 inh inactive, TRPC4 spec 2 inactive, TRPC4 spec -9.5%*, HEK293 MPD ctr 2-1 -66%*, HEK293 MPD ctr-1 inactive, TRPC6 inh conf inactive and TRPC6 act conf inactive.
Screening Clc1ccc(OCCCn2cncn2)cc1Cl returned TRPC6 activator inactive, TRPC4 agonist inactive, TRPC4 PAM inactive, TRPC6 inhibitor inactive and TRPC4 inh inactive.
For CCOc1cc(/C=C2\N=C(SC)SC2=O)cc([N+](=O)[O-])c1OC(C)=O the results were TRPC6 activator inactive, TRPC4 agonist inactive, TRPC4 PAM inactive, TRPC6 inhibitor -5.1*, TRPC4 inh inactive, HEK293 MPD ctr-2 inactive, HEK293 MPD ctr 2-2 inactive, TRPC4 ctr mod inactive, TRPC4/MOR inh 2 39%*, TRPC6 inh conf inactive and TRPC6 act conf inactive.
CC(Sc1nncs1)C(=O)Nc1ccc(Cl)cn1 (stereo unspecified) was read as TRPC6 activator inactive, TRPC4 agonist inactive, TRPC4 PAM inactive, TRPC6 inhibitor inactive and TRPC4 inh inactive.
`Cc1ccc2ccccc2[n+]1CCCS(=O)(=O)[O-]` gave TRPC6 activator inactive, TRPC4 agonist inactive, TRPC4 PAM inactive, TRPC6 inhibitor inactive and TRPC4 inh inactive.
For CN1C(=S)N(c2cccnc2)C(=O)/C1=C\c1ccc(N(C)C)cc1 the results were TRPC6 activator 13*, TRPC4 agonist inactive, TRPC4 PAM inactive, TRPC6 inhibitor inactive, TRPC4 inh inactive, HEK293 MPD ctr-2 356%*, HEK293 MPD ctr 2-2 inactive, TRPC4 ctr mod 108%*, TRPC4/MOR inh 2 inactive, TRPC6 inh conf inactive and TRPC6 act conf 106%*.

Bioassay records from PubChem BioAssay.
